# Screening results (PubChem BioAssay)
# An excerpt weighted towards active compounds, which were near 3.8% of everything screened.
# CHO parental Ca: counter-screen: ATP calcium response change in parental CHO cells; parental CHO-K1, ATP-induced calcium, Fluo-8 fluorescence; inhibition, % at 5.6 µM; 330,000 tested, 0.63% active;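 active = inhibition above that plate's mean sample inhibition plus 3 SD, cut at about 26% in these data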;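 also: 0% = ATP-challenged DMSO wells and 100% = DMSO wells without ATP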
#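 Test system: parental CHO cells; detection: calcium-sensitive Fluo-8 fluorescence; evaluation: percent inhibition of calcium signal; also added: ATP as calcium-mobilizing challenge; repeats: one well per compound; control set: ATP-challenged DMSO wells low, unchallenged DMSO wells high; compound: single nominal dose of 5.6 µM per compound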
# OX1R antag-1: antagonists of human orexin 1 receptor (OX1R); 330,000 tested, 1.8% active; AID 485270; O43613; inhibition, % at 6.6 µM; OX1R-expressing cells, FRET antagonist read-out; in the data active = inhibition mostly above about 38%, no sharp cut-off; inactive = mostly below about 40%;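 also: 0% = agonist challenge alone and 100% = reference antagonist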
# Target sequence (O43613 whole entry, looked up): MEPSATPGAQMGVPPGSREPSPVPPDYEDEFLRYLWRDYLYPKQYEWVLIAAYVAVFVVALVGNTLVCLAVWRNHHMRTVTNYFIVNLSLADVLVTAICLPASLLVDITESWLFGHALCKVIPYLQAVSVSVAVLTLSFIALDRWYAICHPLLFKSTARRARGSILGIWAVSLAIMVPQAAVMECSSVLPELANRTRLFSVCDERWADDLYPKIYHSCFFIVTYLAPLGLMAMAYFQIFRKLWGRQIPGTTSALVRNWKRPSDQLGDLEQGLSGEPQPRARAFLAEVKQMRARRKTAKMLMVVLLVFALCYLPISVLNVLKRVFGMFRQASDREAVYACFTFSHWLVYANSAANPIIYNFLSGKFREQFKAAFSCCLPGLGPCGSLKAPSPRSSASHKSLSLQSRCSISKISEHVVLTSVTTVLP
# MPTP block: permeability transition pore inhibition | inhibition, % at 10 µM | 360,000 tested, 1.4% active | AID 602449 | isolated mouse mitochondria, Ca2+ swelling absorbance, 30 min;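 active = inhibition of 50% or more, scaled per plate between neutral and stimulator controls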;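 also: 0% = DMSO wells given calcium and 100% = 1 mM EGTA wells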
# GPR7 antagonist: human neuropeptides B/W receptor 1 antagonism; inhibition, % at 4.4 µM; GPR7-expressing cells, fluorescence antagonist assay; 290,000 tested, 1.1% active; AID 1861; in the data active = inhibition above about 16%, passing the limit was not always enough;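 also: cells stimulated with the agonist NPW; 0% = agonist with vehicle and 100% = vehicle without agonist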
# OX1R antag-2: antagonists of human orexin 1 receptor; CHO/OX1R cells, Fluo-8 calcium fluorescence, orexin A; 330,000 tested, 0.43% active; inhibition, % at 5 µM;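 active = inhibition above its plate's threshold, mean inhibition of all tested compounds on the plate plus 3 SD, cut at about 37% in these data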;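 also: 0% = orexin A challenge wells and 100% = SB-334867-A antagonist wells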
# GPR7 antag conf: confirmation of human GPR7 antagonists. AID 1952. inhibition, % at 4.4 µM. shares compounds with GPR7 antagonist. GPR7-expressing cells, calcium fluorescence antagonist mode. 2,400 tested, 52% active; in the data active = inhibition above about 24%;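 also: stimulated with the GPR7 agonist NPW; 0% = agonist plus vehicle and 100% = vehicle alone without agonist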
# MCHR1 antag: counter-screen for GPR7 antagonists: antagonists of human MCHR1 | inhibition, % at 4.4 µM | MCHR1-expressing cells, fluorescence antagonist assay | 2,400 tested, 62% active | AID 2148 | shares compounds with GPR7 antagonist; in the data active = inhibition above about 22%;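 also: 0% = vehicle with agonist and 100% = vehicle without agonist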
# * marks the source's active call; other numbers are inactive results; · = no result shown.
SMILES,CHO parental Ca,OX1R antag-1,MPTP block,GPR7 antagonist,OX1R antag-2,GPR7 antag conf,MCHR1 antag
CC(=O)Nc1ccc(S(=O)(=O)N2CCN(c3nc4ccccc4n3CC(C)C)CC2)cc1,·,·,0.3,27.4*,·,-9.6,5.0
Cc1cnc(C(=O)OCc2ccc(Br)cc2)cn1,-2.2,11.9,1.0,1.8,-11.5,·,·
COCCNC(=O)c1cc2c(c(-c3cccc(C#CC(C)(C)O)c3)n1)[C@@H](CCO)N(S(=O)C(C)(C)C)C2 (some centres not stated),·,·,-0.7,·,·,·,·
COC(=O)c1sccc1NC(=O)CN(C)NS(=O)(=O)c1ccc(F)cc1,-6.3,9.2,0.1,-9.8,-7.5,·,·
COC(=O)c1cccc(C23CC4(C2)[C@H](CN(Cc2ccc(C(F)(F)F)cc2)[C@@H]4c2ccccc2)C3c2ccc(C(F)(F)F)cc2)c1 (some centres not stated),-4.7,17.1,·,·,-9.7,·,·
O=C(CSc1ncnc2scc(-c3ccccc3)c12)N1CCN(c2ccccc2F)CC1,-9.0,17.1,1.7,26.7*,-29.4,25.2*,33.6*
COc1cc(OC)c(N(C)S(=O)(=O)c2cccc(C(=O)OCC(=O)N(C)C3CCCCC3)c2)cc1Cl,·,·,1.3,·,·,·,·
O=C(O)c1ccccc1C(=O)Nc1ccc(-n2ccc(C(F)(F)F)n2)cc1,-13.6,12.2,2.5,-14.2,3.2,·,·
Cc1ccc(Nc2nc(N)nc(CSc3ncccn3)n2)cc1,-11.5,18.5,-0.3,-3.1,-29.3,·,·
CCC(c1nnnn1CCc1ccccc1)N1CCN(C(=O)c2ccco2)CC1 (configuration not stated),-16.1,21.3,-1.0,21.3*,-23.2,8.5,1.1
CN1CCN(CC(=O)Nc2ccccc2[N+](=O)[O-])CC1,3.3,17.3,0.0,-11.5,-21.0,·,·
O=C(CNS(=O)(=O)c1ccccc1)OCC(=O)c1ccc(OC(=O)c2ccccc2)cc1,-4.8,6.5,-0.6,24.1*,12.7,26.1*,39.4*
C/C(=N\NC(=O)c1ccccc1)c1ccc(N2CCOCC2)cc1,5.3,14.6,11.7,6.0,-3.3,·,·
FC(F)(F)c1cccc(NC(=S)NNC(=S)Nc2cccc(C(F)(F)F)c2)c1,4.5,9.5,·,8.0,-1.7,·,·
Fc1ccc(C2CCNCC2COc2ccc3c(c2)OCO3)cc1 (configuration not stated),1.6,-4.8,2.7,28.4*,4.4,35.8*,28.2*
COc1ccc(CCNC(=O)c2ccc3c(c2)OCCO3)cc1,-12.3,8.0,-1.8,27.5*,-8.5,-7.4,17.6
CCN(CC)S(=O)(=O)c1ccc(NC(=O)c2ccc(N(C)S(C)(=O)=O)cc2)cc1,-12.9,17.2,-3.3,32.3*,-5.9,43.9*,58.0*
COc1cccc(NC(=O)Nc2nc(-c3ccc(OC)c(OC)c3)cs2)c1,71.4*,71.5*,19.2,74.5*,73.3*,91.7*,92.7*
COc1cc(S(=O)(=O)N2CCC(O)(c3cccc(C(F)(F)F)c3)CC2)ccc1-n1cnnn1,-21.1,8.1,1.1,-0.8,7.4,·,·
CN1/C(=C\C(=O)Nc2ccc(Br)cc2)C(C)(C)c2ccccc21,-13.8,28.2,27.8,-15.3,-20.8,·,·
CCC(Oc1ccccc1)C(=O)Nc1ccc(S(=O)(=O)NCC2CCCO2)cc1 (configuration not stated),7.1,7.6,4.5,22.5*,8.0,-12.7,34.5*
Cc1ccnc(NC(=O)c2cc(-c3ccc(Cl)s3)nc3ccccc23)c1,-14.7,18.6,0.4,·,-17.4,·,·
CCOC(=O)c1ccc(NS(=O)(=O)c2cc(-c3nnnn3CC)ccc2OC)cc1,-16.1,7.7,0.9,4.0,-19.2,·,·
COC(=O)c1sc(N)c(C(=O)OC)c1COC(=O)c1c(C)noc1C,-7.9,8.5,3.5,23.0*,-24.9,8.6,14.9
Cc1ccc(OCC(O)Cn2c(=N)n(CCN3CCCCC3)c3ccccc32)cc1 (configuration not stated),-21.1,7.8,-5.0,27.5*,-21.2,40.9*,38.6*
COc1ccccc1N1CCN(C(=O)c2cccc(N3C(=O)NC4CC3(C)Oc3c(OC)cccc34)c2)CC1 (configuration not stated),-25.4,22.6,-1.0,3.5,-25.9,·,·
CC(CC(=O)c1ccccc1)=NCCCN=C(C)CC(=O)c1ccccc1,·,·,-0.9,·,·,·,·
COc1cc2c(cc1NC(=O)CN1C(=O)NC3(CCc4ccccc43)C1=O)oc1ccccc12 (configuration not stated),19.4,27.8,0.6,33.0*,6.5,58.8*,56.8*
